Source: ChEMBL document CHEMBL2346593, “Novel adamantyl cannabinoids as CB1 receptor probes” (J Med Chem, 2013)
Active and inactive are the calls of the source.

Experiments:
Cannabinoid receptor 2 [1] = biological target: Cannabinoid receptor 2 (Mus musculus, UniProt P47936); experiment: Displacement of [3H]CP-55940 from mouse CB2 receptor expressed in mouse spleen membrane by competitive binding assay; format: cell membranes
Procedure, shortened: (§1)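 Competition-equilibrium binding against [3H]CP-55,940 in rat brain membranes (CB1), mouse spleen membranes (mCB2), or membranes of HEK293 cells expressing hCB2. IC50 was obtained by nonlinear regression and converted to Ki. Ki is the mean of three independent experiments, each run in duplicate.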

Cannabinoid receptor 2 [2] = biological target: Cannabinoid receptor 2 (Homo sapiens, UniProt P34972); experiment: Displacement of [3H]CP-55940 from human CB2 receptor expressed in HEK293 cell membrane by competitive binding assay; format: cell membranes; procedure, shortened: as §1
[3] = Selectivity ratio of Ki for mouse CB2 receptor to Ki for rat CB1 receptor
Cannabinoid receptor 1 [4] = biological target: Cannabinoid receptor 1 (Rattus norvegicus, UniProt P20272); experiment: Displacement of [3H]CP-55940 from rat CB1 receptor expressed in rat brain membrane by competitive binding assay; format: cell membranes
[5] = Selectivity ratio of Ki for human CB2 receptor to Ki for rat CB1 receptor
Cannabinoid receptor 1 [6] = biological target: Cannabinoid receptor 1 (Homo sapiens, UniProt P21554); experiment: Agonist activity at human CB1 receptor transfected in human U2OS cells assessed as beta-arrestin2-GFP aggregation after 40 mins; format: cell-based
Rattus norvegicus [7] = experiment: Hypothermic effect in Sprague-Dawley rat assessed as decrease in core body temperature at 10 mg/kg; format: functional
Procedure, shortened: (§2)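 Female Sprague-Dawley rats (n = 5–7/group), minimally restrained and isolated, each with a thermistor probe inserted 7 cm and taped to the tail. Two baselines were taken 15 min apart, then sc injection (20% ethanol/20% emulphor/60% saline diluted with saline, 1.0 mL/kg). Temperature was read every 30 min for 3 h, then hourly to 6 h, as change from mean baseline.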

Rattus norvegicus [8] = experiment: Antinociceptive activity in Sprague-Dawley rat assessed as increase in tail-flick latency period at 0.1 to 10 mg/kg, sc after 6 hrs by tail-flick test; format: functional, organism-based
Procedure, shortened: (§3)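 Female Sprague-Dawley rats (235–350 g; n = 5–7/group), retested at least 7 days apart. Compound was dissolved in 20% ethanol/20% emulphor/60% saline, diluted with saline, and given sc at 1.0 mL/kg. Radiant-heat tail-flick latency was measured over 6 h with a 6 s cutoff. %MPE = 100 × (test − baseline)/(6 − baseline). Dose-effect curves used each rat's maximum effect.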

Rattus norvegicus [9] = experiment: Antinociceptive activity in Sprague-Dawley rat assessed as increase in tail-flick latency period at 0.1 to 10 mg/kg, sc after 60 to 120 mins by tail-flick test; format: functional, organism-based; procedure, shortened: as §3
Rattus norvegicus [10] = experiment: Hypothermic effect in Sprague-Dawley rat assessed as decrease in core body temperature at 1 mg/kg, sc measured over 6 hrs; format: functional; conditions: route subcutaneous; procedure, shortened: as §2
Rattus norvegicus [11] = experiment: Hypothermic effect in sc dosed Sprague-Dawley rat assessed as decrease in core body temperature after 60 mins to 6 hrs; format: functional, organism-based; procedure, shortened: as §2
Rattus norvegicus [12] = experiment: Antinociceptive activity in Sprague-Dawley rat assessed as increase in tail-flick latency period at 1 mg/kg, sc by tail-flick test; format: functional, organism-based; design: dose 1 mg/kg; procedure, shortened: as §3

Sequence of Cannabinoid receptor 2 (Homo sapiens, UniProt P34972) (P34972 whole entry): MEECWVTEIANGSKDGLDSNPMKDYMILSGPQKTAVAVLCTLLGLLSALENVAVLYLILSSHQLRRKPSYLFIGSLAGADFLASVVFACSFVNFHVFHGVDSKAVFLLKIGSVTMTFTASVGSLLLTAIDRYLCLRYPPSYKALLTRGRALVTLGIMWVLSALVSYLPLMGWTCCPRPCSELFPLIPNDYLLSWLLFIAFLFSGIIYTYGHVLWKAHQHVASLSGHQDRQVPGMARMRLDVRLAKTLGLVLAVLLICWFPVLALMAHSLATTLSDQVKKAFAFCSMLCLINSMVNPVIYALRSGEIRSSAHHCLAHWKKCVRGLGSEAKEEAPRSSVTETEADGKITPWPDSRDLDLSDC
Sequence of Cannabinoid receptor 2 (Mus musculus, UniProt P47936) (P47936 whole entry): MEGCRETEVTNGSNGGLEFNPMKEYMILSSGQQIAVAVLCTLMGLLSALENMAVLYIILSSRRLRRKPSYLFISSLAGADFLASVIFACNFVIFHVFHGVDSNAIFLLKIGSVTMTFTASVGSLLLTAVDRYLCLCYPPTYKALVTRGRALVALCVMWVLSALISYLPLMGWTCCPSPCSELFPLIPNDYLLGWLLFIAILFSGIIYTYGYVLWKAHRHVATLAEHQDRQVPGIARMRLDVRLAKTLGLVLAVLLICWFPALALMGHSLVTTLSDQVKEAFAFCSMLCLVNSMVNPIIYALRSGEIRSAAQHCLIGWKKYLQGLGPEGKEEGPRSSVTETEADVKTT
Sequence of Cannabinoid receptor 1 (Homo sapiens, UniProt P21554) (P21554 whole entry): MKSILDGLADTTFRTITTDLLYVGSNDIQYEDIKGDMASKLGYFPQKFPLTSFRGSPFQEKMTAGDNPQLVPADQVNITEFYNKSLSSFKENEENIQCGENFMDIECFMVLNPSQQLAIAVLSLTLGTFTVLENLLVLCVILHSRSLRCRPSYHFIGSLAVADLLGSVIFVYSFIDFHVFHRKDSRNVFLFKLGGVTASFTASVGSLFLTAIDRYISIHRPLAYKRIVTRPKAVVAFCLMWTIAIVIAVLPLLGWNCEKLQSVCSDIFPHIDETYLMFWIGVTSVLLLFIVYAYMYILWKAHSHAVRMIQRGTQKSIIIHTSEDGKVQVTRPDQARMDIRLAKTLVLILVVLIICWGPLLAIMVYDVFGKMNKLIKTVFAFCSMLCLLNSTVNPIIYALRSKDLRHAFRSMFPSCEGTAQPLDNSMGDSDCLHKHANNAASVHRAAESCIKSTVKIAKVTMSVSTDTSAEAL
Sequence of Cannabinoid receptor 1 (Rattus norvegicus, UniProt P20272) (P20272 whole entry): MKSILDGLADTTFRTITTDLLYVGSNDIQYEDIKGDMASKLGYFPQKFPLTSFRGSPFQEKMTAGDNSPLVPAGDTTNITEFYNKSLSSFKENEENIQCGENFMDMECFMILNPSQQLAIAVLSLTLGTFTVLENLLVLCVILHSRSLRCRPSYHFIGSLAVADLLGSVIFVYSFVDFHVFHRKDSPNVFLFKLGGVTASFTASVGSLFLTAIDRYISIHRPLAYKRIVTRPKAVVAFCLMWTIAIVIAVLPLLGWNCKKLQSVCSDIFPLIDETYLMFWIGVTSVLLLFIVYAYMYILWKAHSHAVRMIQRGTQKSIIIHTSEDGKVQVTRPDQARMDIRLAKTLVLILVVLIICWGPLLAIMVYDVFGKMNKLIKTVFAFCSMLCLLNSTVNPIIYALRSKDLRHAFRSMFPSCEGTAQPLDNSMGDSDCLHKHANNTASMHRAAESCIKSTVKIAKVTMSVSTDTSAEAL

| Structure (SMILES) | Ki (Cannabinoid receptor 2 [1]) | Ki (Cannabinoid receptor 2 [2]) | Ratio Ki [3] | Ki (Cannabinoid receptor 1 [4]) | Ratio Ki [5] | EC50 (Cannabinoid receptor 1 [6]) | T (Rattus norvegicus [7]) | Activity (Rattus norvegicus [8]) | Activity (Rattus norvegicus [9]) | Activity (Rattus norvegicus [7]) | T (Rattus norvegicus [10]) | Activity (Rattus norvegicus [11]) | Activity (Rattus norvegicus [12]) |
| --- | --- | --- | --- | --- | --- | --- | --- | --- | --- | --- | --- | --- | --- |
| CC(C)(C)C(=O)OCC1=CC[C@@H]2[C@@H](C1)c1c(O)cc(C34CC5CC(CC(C5)C3)C4)cc1OC2(C)C | 0.126 µM | 0.0492 µM | 7.6 | 0.0165 µM | 3 | – | – | – | – | – | – | – | – |
| CC1(C)Oc2cc(C34CC5CC(CC(C5)C3)C4)cc(O)c2-c2cc(CO)ccc21 | 0.0323 µM | 0.0467 µM | 15.4 | 0.0021 µM | 22.2 | 0.45 µM | 4.1 °C | – | – | – | – | – | – |
| CC1(C)Oc2cc(C34CC5CC(CC(C5)C3)C4)cc(O)c2[C@@H]2C[C@H](CI)CC[C@H]21 | 0.346 µM | 0.262 µM | 1.4 | 0.241 µM | 1.1 | – | – | – | – | – | – | – | – |
| CC1(C)Oc2cc(C34CC5CC(CC(C5)C3)C4)cc(O)c2[C@@H]2C[C@@H](C=O)CC[C@H]21 | 0.0201 µM | 0.009 µM | 0.4 | 0.0482 µM | 0.2 | – | – | – | – | – | – | – | – |
| CC1(C)Oc2cc(C34CC5CC(CC(C5)C3)C4)cc(O)c2[C@@H]2C[C@H](C=O)CC[C@H]21 | 0.0257 µM | 0.0055 µM | 0.5 | 0.0529 µM | 0.1 | – | – | – | – | – | – | – | – |
| CC1(C)Oc2cc(C34CC5CC(CC(C5)C3)C4)cc(O)c2[C@@H]2C[C@H](CC=O)CC[C@H]21 | 0.0343 µM | 0.0112 µM | 2.6 | 0.0132 µM | 0.8 | – | – | – | – | – | – | – | – |
| CC1=CC[C@@H]2[C@@H](C1)c1c(O)cc(C34CC5CC(CC(C5)C3)C4)cc1OC2(C)C | – | – | – | – | – | 1.53 µM | – | Active | Active | inactive | – | – | – |
| CC1(C)Oc2cc(C34CC5CC(CC(C5)C3)C4)cc(O)c2[C@@H]2C[C@@H](O)CC[C@H]21 | 0.255 µM | 0.672 µM | – | 0.146 µM | – | – | – | – | – | – | – | – | – |
| CC1(C)Oc2cc(C34CC5CC(CC(C5)C3)C4)cc(O)c2-c2cc(O)ccc21 | 0.251 µM | 0.551 µM | 2.8 | 0.0886 µM | 6.2 | – | – | – | – | – | – | – | – |
| CC1(C)Oc2cc(C34CC5CC(CC(C5)C3)C4)cc(O)c2[C@@H]2C[C@@H](CO)CC[C@H]21 | 0.0651 µM | 0.121 µM | 2.2 | 0.0301 µM | 4 | – | – | – | – | – | – | – | – |
| CC1(C)Oc2cc(C34CC5CC(CC(C5)C3)C4)cc(O)c2[C@@H]2C[C@@H](CC=O)CC[C@H]21 | 0.0081 µM | 0.0078 µM | 0.5 | 0.0175 µM | 0.4 | – | – | – | – | – | – | – | – |
| CC1(C)Oc2cc(C34CC5CC(CC(C5)C3)C4)cc(O)c2[C@@H]2C[C@H](CC#N)CC[C@H]21 | 0.087 µM | 0.1 µM | 1.8 | 0.0487 µM | 2.1 | – | – | – | – | – | – | – | – |
| CC1(C)Oc2cc(C34CC5CC(CC(C5)C3)C4)cc(O)c2[C@@H]2C[C@H](CO)CC[C@H]21 | 0.0121 µM | 0.0113 µM | 2.5 | 0.0049 µM | 2.3 | 0.096 µM | – | – | – | – | 6.4 °C | Dose-dependent effect | Active |
| CC1(C)Oc2cc(C34CC5CC(CC(C5)C3)C4)cc(O)c2[C@@H]2C[C@@H](CCO)CC[C@H]21 | 0.021 µM | 0.365 µM | 0.5 | 0.0409 µM | 8.9 | – | – | – | – | – | – | – | – |
| CC1(C)Oc2cc(C34CC5CC(CC(C5)C3)C4)cc(O)c2[C@@H]2CC(CO)=CC[C@H]21 | 0.0106 µM | 0.014 µM | 1.5 | 0.0072 µM | 1.9 | 0.23 µM | – | – | – | – | – | – | – |
| CC1(C)Oc2cc(C34CC5CC(CC(C5)C3)C4)cc(O)c2[C@@H]2C[C@H](O)CC[C@H]21 | 0.0394 µM | 0.0405 µM | – | 0.0239 µM | – | – | – | – | – | – | – | – | – |
| CO/C=C\[C@@H]1CC[C@@H]2[C@@H](C1)c1c(O)cc(C34CC5CC(CC(C5)C3)C4)cc1OC2(C)C | 0.0903 µM | 0.0672 µM | 2.9 | 0.031 µM | 2.2 | – | – | – | – | – | – | – | – |
| Cc1ccc2c(c1)-c1c(O)cc(C34CC5CC(CC(C5)C3)C4)cc1OC2(C)C | 0.0422 µM | 0.0635 µM | 0.7 | 0.062 µM | 1 | – | – | – | – | – | – | – | – |
| COc1ccc2c(c1)-c1c(O)cc(C34CC5CC(CC(C5)C3)C4)cc1OC2(C)C | 0.95 µM | 0.338 µM | 1.9 | 0.507 µM | 0.7 | – | – | – | – | – | – | – | – |
| CC1(C)Oc2cc(C34CC5CC(CC(C5)C3)C4)cc(O)c2[C@@H]2C[C@H](CCO)CC[C@H]21 | 0.0384 µM | 0.0333 µM | 4.5 | 0.0086 µM | 3.9 | – | – | – | – | – | – | – | – |
| CC1(C)Oc2cc(C34CC5CC(CC(C5)C3)C4)cc(O)c2[C@@H]2CC(=O)CC[C@H]21 | 0.25 µM | 0.338 µM | – | – | – | – | – | – | – | – | – | – | – |
